Ba/F3 V617F tox – loss of viability in JAK2V617F-driven Ba/F3 cells; Ba/F3 EpoR-JAK2V617F viability, ATP luminescence; inhibition, % at 5.6 µM; actives 1.1% (n = 220,000); AID 1446;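 active = inhibition above the campaign mean plus 3 SD over all tested compounds, cut at about 24% in these data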;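 note: cytokine-independent growth of Ba/F3 cells driven by EpoR plus mutant JAK2; 0% = DMSO-treated cells and 100% = JAK inhibitor I control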
MT stabilizer – microtubule stabilization, imaging screen. % tubulin-high responders, % at 10 µM. HeLa tubulin immunostaining HCS, 24 h; share of cells brighter than vehicle mean+2SD. actives 0.83% (n = 200,000);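 active = plate Z-score above 3 for both tubulin-high and condensed-nucleus cell shares, with cell loss under 80%, at 10 µM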;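 note: anti alpha tubulin signal scored within the nucleus-defined area of each cell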
bCat nuc transl – alters nuclear translocation of beta-catenin in HeLa cells | immunofluorescence imaging | actives 0.3% (n = 190,000) | nuclear translocation activity, % at 5 µM;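 active = nuclear translocation activity above 50% at 5 µM, with a well cell count of 50 or more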;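 note: per-cell ratio of nuclear to cytoplasmic median beta-catenin stain intensity; plate controls were DMSO negative control for no effect and GSK-3 inhibitor IX positive control for full effect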
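Assay system: human HeLa cells, native beta-catenin; doses: 5 µM primary, 0.02–20 µM confirmation; incubation: compound treatment 24 h, 37°C, 5% CO2; technique: fluorescence imaging of beta-catenin antibody stain plus DAPI; measure: % activation, nuclear-to-cytoplasmic median beta-catenin signal ratio per cell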
IEC-6 cytotox – kills IEC-6 intestinal cells in KLF5 counter-screen; IEC-6 cytotoxicity, luminescence viability; inhibition, % at 5 µM; actives 0.78% (n = 290,000); in the data active = inhibition above about 22%;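 note: 0% = plate median of test compound wells and 100% = cytotoxic reference compound wells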
BaF3 tox – reduces parental Ba/F3 cell viability, JAK2V617F counter-screen. inhibition, % at 5.6 µM. CellTiter-Glo ATP luminescence. actives 1.1% (n = 220,000). AID 1486;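 active = inhibition above a per-campaign cutoff, the mean inhibition of all tested compounds plus 3 SD, cut at about 27% in these data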;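 note: 0% = DMSO wells and 100% = JAK Inhibitor I control wells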
APP transl inh – APP translation inhibition. SH-SY5Y APP 5'UTR-luciferase reporter, luminescence. inhibition, % at 2 µM. actives 0.82% (n = 190,000). AID 1285;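 active = inhibition above a set limit, derived from the sample mean plus 3 SD, cut at about 45% in these data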
Starred values were filed as active, the others as inactive; / = not tested or not shown. Compounds with a hit are over-represented: about 2.2% of the library has one in this group of screens.

SMILES	Ba/F3 V617F tox	MT stabilizer	bCat nuc transl	IEC-6 cytotox	BaF3 tox	APP transl inh
Nc1nnc(SCCCOc2ccc(F)cc2)s1	/	/	/	1	/	/
CSc1ccccc1NC(=O)c1cc(-c2cccnc2)nc2ccc(Br)cc12	-4	4	2	2	1	11
Cc1c(Cc2ccc3c(c2)OCO3)sc(NC(=O)C(C)(C)C)c1C#N	0	22*	-1	5	1	-4
O=C(N/N=C/c1c(O)ccc2ccccc12)c1cccc(C(F)(F)F)c1	4	9	-2	10	6	79*
COc1ccccc1CCC(=O)N(C)CC(=O)Nc1ccc(F)cc1	/	/	/	-1	/	/
Cc1ccc(O)c(/C=N/NC(=O)C2=NNC(c3ccccc3)(c3ccccc3)C2)c1	-4	4	0	-3	4	78*
Cc1ccc(S(=O)(=O)N2CCC(NC(=O)c3ccccc3)CC2)cc1	-1	3	-1	4	90*	8
COc1ccc(-c2cnnc(N/N=C/c3c(C)nn(-c4ccccc4)c3Cl)n2)cc1	5	17	1	6	5	62*
CC(=NCCc1c(C)[nH]c2ccc(C)cc12)C1=C(O)CC(c2ccccc2)CC1=O (stereo not given)	1	16*	10	6	6	88*
CCOc1ccc(-c2nnc(NC(=O)C3CCCC3)o2)cc1	/	/	/	-7	/	/
CCNC(=S)NNC(=O)c1ccccn1	3	4	/	-11	6	10
O=C(c1ccccc1)c1nn(-c2ccccc2)c(=O)cc1C(F)(F)F	8	2	0	3	8	1
CCn1cc(C(=O)N2CCN(c3ccc(F)cc3)CC2)c2cc(OC)c(OC)cc2c1=O	-6	5	-4	-6	-3	48*
C#CC[N+](C)(C)CCCCCCCCCCCC	80*	12	18	9	76*	-1
COc1ccc(C(=O)Nc2ccccc2C(=O)O)cc1Cl	1	2	-1	3	9	-41
N#CC(Sc1ccccn1)c1ccc(Cl)cc1Cl (stereo not given)	28*	2	-1	0	40*	-6
CC(=O)Nc1ccc(S(=O)(=O)N2CCN(C(=O)c3ncoc3-c3cccc(F)c3)CC2)cc1	/	/	/	2	/	/
C=C(c1ccccc1O)n1ccnc1	/	/	/	1	/	/
Cc1ccnc(Nc2nc(-c3ccc(O)cc3)cs2)c1	/	/	/	-2	/	/
COc1ccc(CN(C)Cc2nc(Cc3cccc(F)c3)no2)c2cccnc12	46*	3	1	9	62*	3
Cc1c(C(=O)N/N=C/c2ccc(Cl)cc2)[nH]c2ccc(Cl)cc12	5	6	119*	11	9	93*
O=C(N/N=C/C(Br)=C/c1ccccc1)c1cnccn1	-3	/	-4	12	-5	/
Cc1nc(CN(C)C(=O)c2cc(COc3ccc4ncccc4c3)on2)cs1	16	7	2	6	38*	5
CCOC(=O)c1c(C)c(C(=O)Nc2ccc3c(c2)OCO3)c(C)n1C	-4	3	0	-2	8	-18
Cc1ccc(Oc2ccc(-c3nc(N)nc(N)n3)cc2)cc1C	-5	3	/	6	4	92*
SMILES	Ba/F3 V617F tox	MT stabilizer	bCat nuc transl	IEC-6 cytotox	BaF3 tox	APP transl inh
CCn1nc(CC(=O)O)c2ccccc2c1=O	5	1	-1	4	2	-1
CC(=O)c1ccc(C(=O)N2CCc3c([nH]c4ccccc34)C2c2cccc(C)n2)s1 (stereo not given)	-2	/	-1	4	-2	/
CCCN(CCC)C1=CC(=[N+]2CCCC2)CC(C)(C)C1	88*	3	1	20	72*	-2
CCOC(=O)CSc1nc(=O)n2cccc(C)c2n1	5	2	0	1	7	45*
COc1cc(C(=O)N/N=C/c2cc([N+](=O)[O-])cs2)cc(OC)c1OC	81*	20*	29	78*	77*	95*
Cc1ccc(/C=C2/SC(=S)N(CCC(=O)N3CCOCC3)C2=O)cc1	/	/	/	-4	/	/
O=C(O)c1ccccc1C(=O)Nc1ccc(-c2csc(-c3ccccc3)n2)cc1	2	2	2	1	6	-60
Cc1nc2ccccc2n1/N=C/c1ccc([N+](=O)[O-])s1	0	10*	5	-1	3	24
CCCC(C)C(=O)Nc1ncc(S(=O)(=O)c2ccc([N+](=O)[O-])cc2)s1 (stereo not given)	/	/	/	-10	/	/
CC1=NN(c2nc3ccccc3[nH]2)C(=O)C1Cc1ccccc1 (stereo not given)	97*	/	0	-16	81*	/
COc1ccc(C2C(C(C)=O)=C(C)Nc3ncnn32)cc1 (stereo not given)	/	/	/	-8	/	/
C[n+]1c(/C=C/c2ccc(O)cc2)ccc2ccccc21	/	/	/	5	/	/
Cc1ccc2nc(-c3ccccc3)cc(C(=O)N3CCc4ccccc4C3)c2c1	-3	1	-2	2	0	47*
O=C(CCCn1c(=O)c2cccn2c2cccnc21)N1CCN(c2ccccc2F)CC1	/	/	/	-6	/	/
CCCc1cc(C(=O)Nc2cc(C)ccc2O)no1	/	/	/	-9	/	/
CS(=O)(=O)N(CC(N)=O)c1cccc(Br)c1	1	5	-4	-3	93*	4
Cn1c(CCn2ccccc2=O)nc2cc(NC(=O)COc3ccccc3)ccc21	/	/	/	-2	/	/
CCCCn1c(CN2CCN(c3ccccc3)CC2)nc2c1c(=O)n(C)c(=O)n2C	23	3	4	6	29*	-3
COc1ccc(-n2c(=S)[nH]c3cc(C(=O)NCc4cccnc4)ccc3c2=O)cc1	/	/	/	1	/	/
Cc1ccc(CSCC(=O)NCc2cccnc2)cc1	2	3	-1	-2	10	9
CC(C)[C@@H]1CC[C@@H](C)C[C@H]1OC(=O)C[n+]1cc(-c2ccc(Cl)cc2)n2c1CCCCC2	98*	/	0	-3	85*	/
CCc1ccccc1N1C(=O)[C@@H]2Cc3ccccc3CN2C1=O	-4	/	1	-2	0	/
COc1ccccc1-c1nnc(NC(=O)c2ccc(S(=O)(=O)N(C)CC3CCCO3)cc2)o1 (stereo not given)	/	/	/	12	/	/
Nc1ccc(C#Cc2ccccc2)cc1	-3	2	/	3	5	-7
COc1ccc(C(N)=S)cc1	-2	2	3	2	0	-6
CC(C)c1ccc(/C=N/NC(=O)c2cccc(Cl)c2)cc1	0	23*	/	-3	1	-70
Cn1c(=O)c2c(ncn2CC(=O)N2CCc3ccccc3C2)n(C)c1=O	0	4	-2	4	2	54*
